# From ChEMBL document CHEMBL1145864, “Synthesis and structure-activity relationship of a new series of COX-2 selective inhibitors: 1,5-diarylimidazoles” (J Med Chem, 2003)
# Tests used:
# [1] = Half life of compound was determined at 1 mg/kg intravenous administration in rat; format: ADME, organism-based; design: dose 1 mg/kg, route intravenous; conditions: in vivo
# [2] = target: Prostaglandin G/H synthase 1 (Homo sapiens, UniProt P23219); format: cell-based, U-937
# Rattus norvegicus [3] = experiment: In vivo anti-inflammatory activity by air pouch model at 1 mg/kg perorally in rat.; format: functional; conditions: route oral
# Outline: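 Rat air pouch: sterile air (20 mL) was injected subcutaneously, with 10 mL refills every 2 days. On day 7, 2 mL of 1% lambda-carrageenan in saline was injected into the pouch. Compound was given orally (suspension in 1% CMC/Tween-80, 10 mL/kg) 0.5 h before carrageenan. At 6 h, exudate was collected and centrifuged, and supernatant PGE2 was measured by ELISA.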
# Rattus norvegicus [4] = experiment: In vivo anti-inflammatory activity determined by rat carrageenan paw edema method at 10 mg/kg perorally; format: functional; conditions: route oral
# [5] = target: T1, Prostaglandin G/H synthase 2 (Homo sapiens) (UniProt P35354); conditions: Blood; at 10 µM
# T1 sequence (whole entry): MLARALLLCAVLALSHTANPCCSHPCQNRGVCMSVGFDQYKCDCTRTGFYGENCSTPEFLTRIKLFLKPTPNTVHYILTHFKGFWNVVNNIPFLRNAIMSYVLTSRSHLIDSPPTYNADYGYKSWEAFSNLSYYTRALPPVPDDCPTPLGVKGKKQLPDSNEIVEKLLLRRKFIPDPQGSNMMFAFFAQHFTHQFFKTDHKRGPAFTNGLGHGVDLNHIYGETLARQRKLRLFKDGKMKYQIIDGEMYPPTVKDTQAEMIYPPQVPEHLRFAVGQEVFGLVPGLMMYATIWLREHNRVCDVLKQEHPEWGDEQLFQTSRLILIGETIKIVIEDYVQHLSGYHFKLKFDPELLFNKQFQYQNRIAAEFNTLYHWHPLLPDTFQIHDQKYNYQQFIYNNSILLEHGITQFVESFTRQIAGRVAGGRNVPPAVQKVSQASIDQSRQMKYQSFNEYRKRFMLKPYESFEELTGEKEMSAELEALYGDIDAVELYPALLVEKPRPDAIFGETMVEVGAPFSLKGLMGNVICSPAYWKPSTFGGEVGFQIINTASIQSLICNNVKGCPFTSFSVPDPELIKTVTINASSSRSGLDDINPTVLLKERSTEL
# [6] = target: T1, Prostaglandin G/H synthase 2 (Homo sapiens); conditions: Blood; at 1 µM
# Rattus norvegicus [7] = experiment: In vivo inhibition of contralateral paw swelling after oral treatment for 28 days (1 mg/kg od) was determined by adjuvabt arthritis in rat; format: functional
# Outline: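 Lewis rats (140–170 g, 7 weeks) received 0.5 mg Mycobacterium butyricum in light mineral oil intradermally into the right hind foot pad; controls received incomplete adjuvant. Groups of 10 were dosed orally at 1 mg/kg daily for 28 days, starting on the day of injection. Left hind paw volume was measured plethysmographically at the end and expressed as % inhibition versus controls.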
# Rattus norvegicus [8] = experiment: In vivo analgesic activity of compound was determined by inflammatory hyperalgesia model at 3 mg/kg perorally in rat; format: functional; conditions: route oral
# Outline: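 Male Sprague–Dawley rats received 1% carrageenan suspension (0.1 mL) into the right hind foot pad. Three hours later, compound (suspended in 1% Tween-80) was given by gavage. After 30 min, a heat stimulus was applied under the inflamed paw and withdrawal latency (s) recorded. The % inhibition of the stimulus-induced latency decrease was calculated relative to the untreated left paw.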
# Rattus norvegicus [9] = experiment: Percentage of [51Cr]- secreted in feces was determined by fecal drug-induced bleeding method in rat at 100 mg/kg, bid for 4 days
# Rattus norvegicus [10] = experiment: In vivo anti-inflammatory activity of compound was determined by rat carrageenan paw edema at 10 mg/kg perorally; conditions: po
# [11] = target: T1, Prostaglandin G/H synthase 2 (Homo sapiens); experiment: In vitro inhibition of Prostaglandin G/H synthase 2 (COX-2)in human whole blood at 1 uM was determined
# Prostaglandin G/H synthase 1, sequence (P23219 whole entry): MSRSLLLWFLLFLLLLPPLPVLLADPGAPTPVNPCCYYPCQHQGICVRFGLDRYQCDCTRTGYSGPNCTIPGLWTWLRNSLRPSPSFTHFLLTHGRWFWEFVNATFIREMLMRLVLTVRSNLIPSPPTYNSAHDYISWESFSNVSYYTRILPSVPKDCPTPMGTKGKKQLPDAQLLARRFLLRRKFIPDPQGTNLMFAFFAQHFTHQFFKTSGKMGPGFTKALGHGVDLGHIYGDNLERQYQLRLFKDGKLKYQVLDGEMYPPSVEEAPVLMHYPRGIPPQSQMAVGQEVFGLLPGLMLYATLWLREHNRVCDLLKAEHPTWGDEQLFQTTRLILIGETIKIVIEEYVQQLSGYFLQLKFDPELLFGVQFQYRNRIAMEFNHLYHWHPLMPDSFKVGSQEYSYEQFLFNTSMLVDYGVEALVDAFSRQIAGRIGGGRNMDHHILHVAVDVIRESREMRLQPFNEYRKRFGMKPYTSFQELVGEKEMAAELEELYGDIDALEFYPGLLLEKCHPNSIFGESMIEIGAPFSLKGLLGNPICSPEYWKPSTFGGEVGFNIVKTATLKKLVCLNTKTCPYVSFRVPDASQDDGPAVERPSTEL
SMILES,half-life [1] [h],IC50 [2] [µM],inhibition [5] [%],inhibition [6] [%],inhibition [11] [%],inhibition in vivo at 1 mg/kg (Rattus norvegicus [3]) [%],inhibition in vivo at 10 mg/kg (Rattus norvegicus [4]) [%],Inhibition (Rattus norvegicus [7]) [%],inhibition in vivo at 3 mg/kg (Rattus norvegicus [8]) [%],Cr secretion (Rattus norvegicus [9]) [%],inhibition in vivo at 10 mg/kg (Rattus norvegicus [10]) [%]
CS(=O)(=O)c1ccc(-n2cnc(Cl)c2-c2ccccc2)cc1,17,> 10,96,82.6,–,83.2,29.2,–,–,–,–
CS(=O)(=O)c1ccc(C2=C(c3ccccc3)C(=O)OC2)cc1 [ROFECOXIB],–,–,100,84.1,–,95.3,33.3,87,83.4,0.6,–
Cc1ccc(-c2cc(C(F)(F)F)nn2-c2ccc(S(N)(=O)=O)cc2)cc1 [CELECOXIB],–,–,–,–,–,93.4,35.7,89,86.7,0.7,–
NS(=O)(=O)c1ccc(-n2cnc(Cl)c2-c2ccccc2)cc1,2.9,5.1,59.5,–,–,96.3,36.3,–,–,–,–
CS(=O)(=O)c1ccc(-n2cnc(Cl)c2-c2ccc(F)cc2)cc1,21,> 10,100,89,–,98.1,–,–,–,–,41.2
CCN(CC)c1ccc(-c2c(Cl)ncn2-c2ccc(S(C)(=O)=O)cc2)cc1,–,> 10,100,9.7,–,64.1,24.2,–,64.1,–,–
COc1ccc2c(c1)c(CC(=O)O)c(C)n2C(=O)c1ccc(Cl)cc1 [INDOMETHACIN],–,–,–,–,–,–,66.2,94,–,7.5,–
Cc1ccc(-c2c(Cl)ncn2-c2ccc(S(C)(=O)=O)cc2)cc1,1.7,> 10,100,90.5,–,65.5,21.6,–,–,–,–
CS(=O)(=O)c1ccc(-n2cnc(Cl)c2-c2ccncc2)cc1,–,> 10,82.4,54.5,–,50.2,31.7,–,69.4,–,–
CS(=O)(=O)c1ccc(-n2cnc(Cl)c2-c2ccc3c(c2)OCO3)cc1,3.5,> 10,100,60.5,–,–,30.6,–,69.9,–,–
CS(=O)(=O)c1ccc(-c2cnc(C#N)n2-c2ccc(F)cc2)cc1,–,> 10,100,–,74,79,28.5,–,–,–,–
CS(=O)(=O)c1ccc(-c2cnc(Br)n2-c2ccc(F)cc2)cc1,–,> 10,92.8,56.2,–,35.5,40.4,–,–,–,–
CN(C)c1ccc(-c2c(Cl)ncn2-c2ccc(S(C)(=O)=O)cc2)cc1Cl,1.2,1.9,98.9,64.6,–,43,33.3,–,63.8,–,–

# Continued, in another order:
half-life [1] [h],IC50 [2] [µM],inhibition [5] [%],inhibition [6] [%],inhibition [11] [%],SMILES,inhibition in vivo at 1 mg/kg (Rattus norvegicus [3]) [%],inhibition in vivo at 10 mg/kg (Rattus norvegicus [4]) [%],Inhibition (Rattus norvegicus [7]) [%],inhibition in vivo at 3 mg/kg (Rattus norvegicus [8]) [%],Cr secretion (Rattus norvegicus [9]) [%],inhibition in vivo at 10 mg/kg (Rattus norvegicus [10]) [%]
3.6,> 10,100,84.1,–,COc1ccc(-c2c(Cl)ncn2-c2ccc(S(C)(=O)=O)cc2)cc1Cl,71.1,31.4,–,66.6,–,–
2.2,2.2,–,–,–,CCOc1ccc(-c2c(Cl)ncn2-c2ccc(S(N)(=O)=O)cc2)cc1,98.9,29.2,97,82.8,0.5,–
3.8,> 1,79.3,–,–,COc1cc(-c2c(Cl)ncn2-c2ccc(S(N)(=O)=O)cc2)ccc1F,58.9,14.3,–,38,–,–
–,> 10,100,75.1,–,Cc1ccc(-c2c(Cl)ncn2-c2ccc(S(C)(=O)=O)cc2)cc1F,18.5,22.6,–,–,–,–
–,> 10,92.6,97.4,–,COc1cc(-c2c(Cl)ncn2-c2ccc(S(C)(=O)=O)cc2)ccc1F,15.1,25,–,20.4,–,–
5.2,2.7,100,76.1,–,Cc1ccc(-c2c(Cl)ncn2-c2ccc(S(N)(=O)=O)cc2)cc1,62.3,32.6,–,–,–,–
17,3.1,61.4,–,–,NS(=O)(=O)c1ccc(-n2cnc(Cl)c2-c2ccc(F)cc2)cc1,93.2,38.6,–,–,–,–
2.9,3.3,100,100,–,COc1ccc(-c2c(Cl)ncn2-c2ccc(S(N)(=O)=O)cc2)cc1F [CIMICOXIB],98.2,31,93,83.4,0.9,–
2.2,> 10,100,79,–,COc1ccc(-c2c(Cl)ncn2-c2ccc(S(C)(=O)=O)cc2)cc1F,89.5,24.2,86,80,0.4,–
